Source: PubChem
procasp3 activ: activators of human procaspase-3 D3A mutant, primary screen, biochemical, absorbance, PC-3 D3A mutant, single concentration; activation, % at 8.5 µM; 330,000 compounds, 0.11% hits; AID 463141, 2010; recombinant procaspase-3 D3A, Ac-DEVD-pNA absorbance 405 nm; Caspase-3 (Homo sapiens), P42574;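 active means activation above the mean of all tested compounds plus 3 SD, cut at about 21% in these data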;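 further: 0% = DMSO alone and 100% = DMSO wells spiked with extra 5 µM PC-3 D3A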
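Assay system – Procaspase-3 D3A mutant, all three cleavage aspartates alanine · Controls – DMSO-only low control, 5 µM PC-3 D3A high control · Schedule – 1 h compound preincubation, 2 h substrate hydrolysis at 25 °C · Signal – 405 nm absorbance of p-nitroaniline, reads at 0 and 120 min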
LYPLA2 counter: LYPLA2 inhibitors, primary screen, counter-screen for PME1 inhibitor project, biochemical, fluorescence polarization, FP-Rh probe ABPP; inhibition, % at 5.9 µM; AID 2177, 2009; recombinant LYPLA2; Acyl-protein thioesterase 2 (Homo sapiens), O95372; 320,000 compounds, 0.38% hits;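 active means inhibition above the screen-wide mean plus 3 SD, limit set per campaign, cut at about 26% in these data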;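 further: 0% = LYPLA2 with DMSO and 100% = wells lacking LYPLA2 enzyme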
Target sequence (O95372 whole entry, looked up): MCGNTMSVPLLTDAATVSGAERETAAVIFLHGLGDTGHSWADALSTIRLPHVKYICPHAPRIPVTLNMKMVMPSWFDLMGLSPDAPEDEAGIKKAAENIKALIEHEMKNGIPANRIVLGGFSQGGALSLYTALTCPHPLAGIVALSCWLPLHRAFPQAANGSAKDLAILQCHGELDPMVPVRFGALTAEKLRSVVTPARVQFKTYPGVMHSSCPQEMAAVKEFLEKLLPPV
proCasp7 act: procaspase-7 activators, primary screen, counter-screen for procaspase-3 activator project, biochemical, absorbance, HTS, human | recombinant procaspase-7, Ac-DEVD-pNA absorbance 405 nm; D23A/D198A/D206A triple mutant, cannot self-cleave; scale: DMSO 0, 5 µM enzyme 100 | 330,000 compounds, 0.093% hits | activation, % at 8.5 µM | AID 463210, 2010;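 active means percent activation above the screen-wide mean plus 3 SD, cut at about 25% in these data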
Target sequence (P55210 whole entry D23A/D198A/D206A): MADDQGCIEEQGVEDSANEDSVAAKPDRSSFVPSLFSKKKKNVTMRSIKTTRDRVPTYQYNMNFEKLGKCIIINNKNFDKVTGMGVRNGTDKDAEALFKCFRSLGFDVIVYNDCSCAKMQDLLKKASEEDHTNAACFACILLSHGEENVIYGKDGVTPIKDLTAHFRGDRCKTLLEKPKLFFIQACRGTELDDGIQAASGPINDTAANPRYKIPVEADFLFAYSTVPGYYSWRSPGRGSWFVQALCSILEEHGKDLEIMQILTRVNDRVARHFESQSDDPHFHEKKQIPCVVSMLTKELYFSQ
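System: Procaspase-7 triple mutant (PC-7 D3A); measure: % activation from two-timepoint absorbance difference, scaled to controls; times: 1 h compound preincubation, 2 h substrate cleavage, 25 °C; also added: Ac-DEVD-pNA substrate, 400 µM as added; measured by: Epi-absorbance of released pNA at 405 nm, two timepoints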
PREPL inhibitor: PREPL enzyme inhibitors, primary screen, biochemical, fluorescence polarization; recombinant PREPL, fluorescence polarization activity-based probe; Prolyl endopeptidase-like (Homo sapiens), Q4J6C6; 320,000 compounds, 0.68% hits; inhibition, % at 5.96 µM;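 further: 0% = enzyme with DMSO and 100% = wells lacking enzyme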
LYPLA1 counter: LYPLA1 inhibitors, primary screen, counter-screen for PME1 inhibitor project, biochemical, fluorescence polarization, FP-Rh probe ABPP; Acyl-protein thioesterase 1 (Homo sapiens), O75608; inhibition, % at 5.9 µM; recombinant LYPLA1; 320,000 compounds, 0.16% hits; AID 2174, 2009;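 active means inhibition above the mean of all tested compounds plus 3 SD, set per campaign, cut at about 14% in these data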;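 further: inhibitors block serine hydrolase probe labeling of LYPLA1 so polarization falls; 0% = enzyme with DMSO and 100% = wells lacking LYPLA1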
PREPL confirm: human PREPL enzyme inhibitors, confirmation, biochemical, fluorescence polarization. recombinant PREPL, fluorescence polarization activity probe. shares compounds with PREPL inhibitor. inhibition, % at 5.96 µM. 2,000 compounds, 67% hits;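 further: 0% = protein with DMSO and 100% = wells lacking protein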
The depositor's hits bear a star; . = no result given. Rows were chosen to be rich in hits. Some 1% of all compounds tested hit in one or more screens of this group. Unless noted, no stated cut-off is given here; in the data, active means inhibition above about 43%; inactive means the rest.

SMILES	procasp3 activ	LYPLA2 counter	proCasp7 act	PREPL inhibitor	LYPLA1 counter	PREPL confirm
COc1ccc(OC(=O)COc2ccc(Cl)cc2)cc1	3.5	-8.1	9.5	9.7	-3.7	.
COc1ccc(CNc2ccccc2)cc1Br	-2.1	-4.8	2.8	14.7	-0.9	.
Cc1ccc(Nc2nc(-c3sc(C)nc3C)cs2)cc1	-5.3	6.2	2.7	46.4*	1.3	31.7
CN1c2ccsc2/C(=N/Nc2ccccc2)CS1(=O)=O	-16.7	3.3	-4.7	47.8*	-2.6	27.1
Cn1c(CNc2ccc(Cl)cc2)nc2ccccc21	4.9	-2.7	1.6	15.5	-2.3	.
Cc1ccccc1-c1nc(CN2CCC(C(=O)N3CCN(c4ccccn4)CC3)CC2)c(C)o1	4.9	-0.4	13.8	49.3*	5.8	43.0
CC(C)(C)[C@@H]1C=C(C(=O)N2CCN(Cc3ccc4c(c3)OCO4)CC2)O[C@H](OCc2ccc(CO)cc2)C1	-0.2	6.8	8.0	24.7	1.9	.
O=C(NCc1ccccc1)c1ccc2nnsc2c1	9.8	1.9	-5.1	-0.4	-1.9	.
Cc1nc(NC(=O)C2CC2)sc1C	3.1	6.8	8.5	0.7	3.9	.
O=C(CS(=O)c1ccc(C(F)(F)F)cc1[N+](=O)[O-])Oc1ccccc1 (stereo not given)	-5.9	-1.0	-5.8	52.9*	2.8	51.9*
CCC(=O)Nc1c(S(=O)(=O)c2ccccc2)c2nc3ccccc3nc2n1C(C)c1ccccc1 (stereo not given)	6.2	-7.9	-23.2	7.6	-4.6	.
CCc1ccc(OCC(=O)OCC(=O)c2ccc3c(c2)NC(=O)CO3)cc1	-0.6	5.8	0.4	4.0	-5.7	.
CC(C)(C)n1cnc2cc(NCc3ccc(Br)cc3)ccc21	-12.6	-22.2	-1.5	53.6*	-9.7	63.0*
CC(C)c1ccc(CNc2ccc(N3CCOCC3)cc2)cc1	-17.4	3.2	-6.0	51.8*	0.6	55.3*
COc1cc(/C=C2/C(=N)N3C(SC)=NSC3=NC2=O)ccc1OC(=O)c1ccco1	4.9	1.4	0.8	54.1*	-0.7	63.6*
O=C(CSc1ccccn1)N1CCN(c2ncc(C(F)(F)F)cc2Cl)CC1	4.0	-8.1	10.7	19.1	5.2	.
COc1ccc(Nc2nnc(SC(C(=O)Nc3cc(C)ccc3C)c3ccccc3)s2)cc1 (stereo not given)	7.3	-0.2	8.7	-8.2	-3.0	.
CC1(C)C(=O)Nc2ccccc2N1C(=O)COC(=O)Cc1ccc(Cl)c(Cl)c1	5.1	.	-2.5	46.7*	.	38.4
COc1cccc(C2=CC(c3ccc(N(C)C)cc3)n3nnnc3N2)c1 (stereo not given)	-16.5	5.3	-31.1	70.0*	-2.4	54.2*
Oc1cc(Nc2cccnc2)cc2cccnc12	-5.5	.	-6.0	29.1	.	.
CC(C)Nc1nnc(SCC(=O)Nc2ccc3c(c2)C(=O)c2ccccc2C3=O)s1	-2.2	21.6	0.1	43.6*	-7.0	52.0*
Cc1cc2oc3cc(NCCC4CCCN4C)ccc3c(=O)c2cc1C (stereo not given)	1.4	2.0	0.2	21.8	3.6	.
Cc1cccc(CNS(=O)(=O)c2csc(C(N)=O)c2)c1	-8.8	-1.6	-4.9	24.1	-0.6	.
CCCOC(=S)N/C(=N\S(=O)(=O)c1ccccc1)c1ccccc1	-7.3	-2.7	-8.4	4.3	0.7	.
COc1ccc(-c2c[n+]3c4n2CCCCC4=C(c2ccccc2)C3)cc1	6.3	5.8	8.7	53.5*	3.6	38.1
SMILES	procasp3 activ	LYPLA2 counter	proCasp7 act	PREPL inhibitor	LYPLA1 counter	PREPL confirm
O=C(Nc1ccc(Cl)c(Cl)c1)C1C2C=CC3(O2)C1C(=O)N(CCN1CCCCC1)C3C(=O)NC1CCCCC1 (stereo not given)	3.1	5.4	5.4	50.2*	-0.6	52.4*
O=C(C1=C[C@@H](c2ccc3c(c2)OCO3)C[C@@H](OCc2ccc(CO)cc2)O1)N1CCOCC1	-2.5	8.3	3.5	50.3*	-0.4	43.7*
O=c1[nH]n2c(=O)c3c([nH]c2c1N=Nc1cccc(Cl)c1)CCCC3	-7.7	-0.7	3.5	55.4*	11.9	57.6*
COC/C=C/C1=CC2=CC(=O)C(C)(OC(=O)c3cnc4ccccc4n3)C(=O)C2=CN1C1CCCCC1 (stereo not given)	5.2	-3.5	-1.1	9.2	-5.0	.
COc1ccc(CCNS(=O)(=O)c2cc(C(=O)O)c(Cl)cc2Cl)cc1	-1.7	2.5	3.6	-6.2	-1.2	.
CC(=O)n1cc([C@@H]2C=C(C(=O)N3CCN(C)CC3)O[C@H](OCc3ccc(CO)cc3)C2)c2ccccc21	4.0	-4.0	-9.0	45.8*	1.3	52.0*
Cc1ccc2nc(-c3ccc(NS(=O)(=O)c4c(C)n(C)c(=O)n(C)c4=O)cc3)sc2c1	-11.0	-1.5	-19.9	11.6	-4.3	.
O=C(C1=C[C@@H](c2ccc(Br)cc2)C[C@@H](OCc2ccc(CO)cc2)O1)N1CCN(Cc2ccccc2)CC1	9.1	-9.0	-11.8	65.5*	-5.2	53.4*
Cc1cc(-c2csc(N)n2)c(C)n1C	0.1	1.5	0.0	52.5*	0.6	13.7
O=C(NNc1ccccc1)C(CCO)C(=O)NNc1ccccc1	2.1	-1.3	-8.3	-1.2	-2.3	.
